Experimental findings from ChEMBL document CHEMBL1135421, “2-(Anilinomethyl)imidazolines as alpha1 adrenergic receptor agonists: the discovery of alpha1a subtype selective 2'-alkylsulfonyl-substituted analogues” (J Med Chem, 2002) are described below.

For assay [1], the target named is T1, Alpha-1A adrenergic receptor (Homo sapiens) (UniProt P35348).
T1 sequence (whole entry): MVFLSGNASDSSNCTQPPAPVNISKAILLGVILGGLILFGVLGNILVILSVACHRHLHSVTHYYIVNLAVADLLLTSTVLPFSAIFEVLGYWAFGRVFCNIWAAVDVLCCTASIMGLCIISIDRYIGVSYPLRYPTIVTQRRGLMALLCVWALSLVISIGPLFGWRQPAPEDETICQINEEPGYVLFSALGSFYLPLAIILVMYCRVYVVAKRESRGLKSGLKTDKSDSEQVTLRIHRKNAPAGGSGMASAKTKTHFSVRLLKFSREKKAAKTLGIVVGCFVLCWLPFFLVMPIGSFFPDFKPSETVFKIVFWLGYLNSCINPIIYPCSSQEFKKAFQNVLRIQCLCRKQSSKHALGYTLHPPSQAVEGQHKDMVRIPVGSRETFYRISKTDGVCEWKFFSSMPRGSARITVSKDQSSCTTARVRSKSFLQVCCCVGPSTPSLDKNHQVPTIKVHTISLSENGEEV
The assay is described as follows: Efficacy as % of the maximal effect observed for nonselective agonist phenylephrine in rat-1 fibroblasts expressing human alpha1. It is filed as functional. In a few lines: (§1)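 Rat-1 fibroblasts expressing human α1a/α1b/α1d, grown in DMEM with 10% heat-inactivated FBS and 0.6 mg/mL G418, plated 6000 cells/well and cultured 48 h at 37 °C. Loaded 2 h at 37 °C with Calcium Green (4 μM), 0.2% pluronic acid and 2.5 mM probenecid in HEPES buffer pH 7.4. FLIPR read at room temperature: 10 s baseline, then 50 s after compound. 11-point curves as % of 40 μM phenylephrine response, top concentration typically 5 μM.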

Assay [2] addresses T2, Alpha-1B adrenergic receptor (Homo sapiens) (UniProt P35368).
T2 sequence (whole entry): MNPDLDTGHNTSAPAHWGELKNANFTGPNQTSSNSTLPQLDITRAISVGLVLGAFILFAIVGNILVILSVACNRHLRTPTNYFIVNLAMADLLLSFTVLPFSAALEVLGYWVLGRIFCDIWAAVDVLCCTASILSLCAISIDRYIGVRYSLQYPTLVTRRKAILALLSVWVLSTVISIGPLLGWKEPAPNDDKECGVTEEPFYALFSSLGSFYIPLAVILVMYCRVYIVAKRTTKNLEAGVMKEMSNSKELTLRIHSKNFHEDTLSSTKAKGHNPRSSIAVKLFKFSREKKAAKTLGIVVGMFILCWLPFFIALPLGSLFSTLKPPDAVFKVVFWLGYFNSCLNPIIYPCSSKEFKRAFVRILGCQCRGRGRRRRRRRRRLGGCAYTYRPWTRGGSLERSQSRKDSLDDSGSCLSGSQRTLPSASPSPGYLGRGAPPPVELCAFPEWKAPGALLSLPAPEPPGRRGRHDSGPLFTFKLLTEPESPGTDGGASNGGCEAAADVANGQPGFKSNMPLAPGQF
Briefly: Efficacy as % of the maximal effect observed for nonselective agonist phenylephrine in rat-1 fibroblasts expressing human Alpha-1B adrenergic receptor. The format is functional. The essentials:
as §1

In assay [3] the target is T3, Alpha-1A adrenergic receptor (Homo sapiens, UniProt P35348).
T3 sequence (P35348 whole entry): T1 sequence (whole entry)
Briefly: Agonist potency at Alpha-1 adrenergic receptor assayed in rat-1 fibroblasts expressing human Alpha-1A. It is filed as functional. The essentials:
(§2)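 Human α1a, α1b or α1d receptors expressed in Rat-1 fibroblasts (DMEM, 10% heat-inactivated FBS, 0.6 mg/mL G418). Cells were plated at 6000/well and grown 48 h at 37 °C. They were loaded 2 h at 37 °C with Calcium Green (4 μM), pluronic acid 0.2% and probenecid 2.5 mM in HEPES buffer pH 7.4, then read by FLIPR at room temperature: 10 s baseline, 50 s after compound. 11-point curves were expressed as % of the 40 μM phenylephrine response; top concentration typically 5 μM.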

Assay [4] has as its target T4, Alpha-1D adrenergic receptor (Homo sapiens, UniProt P25100).
T4 sequence (P25100 whole entry): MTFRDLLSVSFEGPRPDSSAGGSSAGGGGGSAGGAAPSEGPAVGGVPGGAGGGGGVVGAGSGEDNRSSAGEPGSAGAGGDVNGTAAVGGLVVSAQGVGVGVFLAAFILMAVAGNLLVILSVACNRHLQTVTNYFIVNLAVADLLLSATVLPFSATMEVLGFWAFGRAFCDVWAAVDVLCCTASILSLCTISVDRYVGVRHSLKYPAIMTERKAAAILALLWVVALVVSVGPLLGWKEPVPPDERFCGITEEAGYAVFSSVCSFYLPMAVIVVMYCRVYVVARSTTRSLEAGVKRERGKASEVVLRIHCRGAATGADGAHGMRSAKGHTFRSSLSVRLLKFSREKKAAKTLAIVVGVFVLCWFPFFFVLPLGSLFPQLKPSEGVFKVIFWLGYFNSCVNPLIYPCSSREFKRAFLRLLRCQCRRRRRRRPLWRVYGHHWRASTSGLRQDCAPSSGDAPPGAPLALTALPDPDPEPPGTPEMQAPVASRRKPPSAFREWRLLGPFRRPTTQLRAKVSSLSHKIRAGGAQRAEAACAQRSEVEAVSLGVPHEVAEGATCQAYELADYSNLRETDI
Briefly: (§3) Agonist potency at Alpha-1D adrenergic receptor assayed in rat-1 fibroblasts expressing human alpha1d. The format is functional. In a few lines:
as §2

Assay [5] concerns the target T5, Alpha-2A adrenergic receptor (Homo sapiens, UniProt P08913).
T5 sequence (P08913 whole entry): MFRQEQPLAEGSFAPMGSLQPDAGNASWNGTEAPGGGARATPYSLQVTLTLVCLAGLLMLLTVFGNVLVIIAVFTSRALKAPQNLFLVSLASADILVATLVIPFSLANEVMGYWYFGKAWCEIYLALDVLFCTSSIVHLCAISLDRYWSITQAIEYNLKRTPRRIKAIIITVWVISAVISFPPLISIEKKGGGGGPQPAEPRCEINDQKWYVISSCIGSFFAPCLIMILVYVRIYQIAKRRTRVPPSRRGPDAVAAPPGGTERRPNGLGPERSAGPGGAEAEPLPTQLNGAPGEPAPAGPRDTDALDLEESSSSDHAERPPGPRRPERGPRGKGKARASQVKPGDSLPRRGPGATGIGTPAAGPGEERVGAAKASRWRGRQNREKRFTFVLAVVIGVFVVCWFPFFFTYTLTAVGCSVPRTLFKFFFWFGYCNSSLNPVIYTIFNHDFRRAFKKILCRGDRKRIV
Briefly: Affinity to human aAlpha-2A adrenergic receptor determined by radioligand binding techniques from chinese hamster ovary (CHO) cells. The format is cell-based.

In assay [6] the target is T2, Alpha-1B adrenergic receptor (Homo sapiens). The assay is described as follows: Agonist potency at Alpha-1B adrenergic receptor assayed in rat-1 fibroblasts expressing human Alpha-1B adrenergic receptor. The format is functional. The essentials:
as §1

Assay [7] deals with T6, Alpha-1D adrenergic receptor (Homo sapiens) (UniProt P25100).
T6 sequence (whole entry): T4 sequence (P25100 whole entry)
The description is as §3. It is filed as functional. In a few lines: as §1

The target in assay [8] is T6, Alpha-1D adrenergic receptor (Homo sapiens). The assay is described as follows: Efficacy as percent maximal effect observed for nonselective agonist phenylephrine in rat-1 fibroblasts expressing human Alpha-1D adrenergic receptor. The format is functional. In a few lines:
as §1

Assay [9] addresses T4, Alpha-1D adrenergic receptor. The assay is described as follows: Agonist potency at Alpha-1D adrenergic receptor assayed in rat-1 fibroblasts. The format is functional. The essentials: as §1
For assay [10], the target named is T3, Alpha-1A adrenergic receptor. Briefly: Agonist potency at Alpha-1A adrenoceptors assayed in rat-1 fibroblasts expressing human Alpha-1A. It is filed as functional. The essentials:
as §1

The compound `CS(=O)(=O)c1c(F)cccc1NCC1=NCCN1` came in with a Max in assay [1] of 93%.

In turn, `CC(C)Sc1ccccc1NCC1=NCCN1` displayed a Max in assay [2] of 29%.

Take `CS(=O)(=O)c1ccccc1NCC1=NCCN1`: the results for the EC50 in assay [3] and in [4] were 56.2 nM and greater than 100000 nM, respectively.

In turn, `CCCS(=O)(=O)c1ccccc1NCC1=NCCN1` gave a Ki in assay [5] greater than 7940 nM. Moreover, the pEC5 in assay [6] and in assay [7] was less than 4 each time.

Consider `CSc1ccc(C)cc1NCC1=NCCN1`, for which the figures for the Max in [8] and in assay [2] were 107% and 96%, respectively.

On to `CSc1ccc(Cl)cc1NCC1=NCCN1`, for which the Max in [8] amounted to 106%; in [2], 103%.

Compound `Cc1ccc(S(C)(=O)=O)c(NCC2=NCCN2)c1` registered a Max in assay [2] of 91%.

Take `C[S+]([O-])c1ccccc1NCC1=NCCN1` (stereo not given): the EC50 in assay [3] was 490 nM; in assay [4] it was greater than 100000 nM.

Take `CSc1ccccc1NCC1=NCCN1`: the EC50 in assay [9] was 8.91 nM; in assay [10], 4.57 nM. For the same compound, the Max in assay [8] worked out at 55%.

As for `COc1ccc(SC)c(NCC2=NCCN2)c1`, the Max in assay [8] is 91%; in [2], 92%.

Compound `CS(=O)(=O)c1ccc(Cl)cc1NCC1=NCCN1` returned a Max in assay [2] of 103%.

With `CSc1ccc(F)cc1NCC1=NCCN1`, the figures for the Max in [8] and in assay [2] were 107% and 92%, respectively.

Consider `CCSc1ccccc1NCC1=NCCN1`, for which the Max came to 34% in assay [8] and 82% in [2].

Regarding `CSc1c(F)cccc1NCC1=NCCN1`, the Max in assay [8] amounted to 59%; in assay [2] it was 48%.

For the compound `CSc1cc(F)ccc1NCC1=NCCN1`, the Max was found to be 75% in [8] and 78% in assay [2].

With `CSc1ccc(C(F)(F)F)cc1NCC1=NCCN1`, the Max in assay [8] is 58%; in [2], 114%.
